# Screening data deposited in PubChem by The Scripps Research Institute Molecular Screening Center.
# IMP-1 inh-1 = inhibitors of Pseudomonas aeruginosa IMP-1 metallo-beta-lactamase. purified IMP-1, nitrocefin hydrolysis, epi-absorbance fluorescence. inhibition, % at 5.6 µM. 290,000 tested, 0.45% active. AID 1556;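 active = inhibition above the mean plus 3 SD of all compounds in the same screening run, cut at about 4.5% in these data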
#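 Material – recombinant IMP-1 enzyme, purified · Amount – IMP-1 0.2 nM before substrate addition · Medium – HEPES buffer pH 7.1 with ZnSO4 and Brij 35 · Timing – 25 °C, 15 min preincubation, 25 min reaction · Measured by – plate fluorescence quenching by hydrolysis product, ex 480/em 530 nm · Read-out – percent enzyme inhibition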
# HGIII-sPLA2 inh = Blocks human group III sPLA2 activity. Q9NZ20. QFRET BODIPY PC-A2 liposome hydrolysis, fluorescence. inhibition, % at 12.2 µM. 370,000 tested, 0.56% active. AID 743126;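 active = inhibition above mean plus 3 SD of compounds lying within the high and low control bounds, cut at about 19% in these data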
# VIM-2 inhibitor = blocks Pseudomonas aeruginosa VIM-2 metallo-beta-lactamase; purified VIM-2, nitrocefin hydrolysis, epi-absorbance fluorescence; 290,000 tested, 0.89% active; AID 1527; inhibition, % at 5.6 µM;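 active = inhibition above the mean of all tested compounds plus 3 SD, cutoff set per screening run, cut at about 7.5% in these data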;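 note: red hydrolysis product quenches plate fluorescence so inhibitors raise well fluorescence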
# M18AAP inhibitor = PfM18AAP enzyme inhibition; recombinant PfM18AAP, H-Glu-NHMec fluorogenic cleavage; 290,000 tested, 1.2% active; AID 1822; inhibition, % at 7.35 µM;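 active = inhibition above the campaign mean inhibition over all tested compounds plus 3 SD, cut at about 28% in these data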
# IMP-1 inh-2 = IMP-1 inhibition, counter-screen for VIM-2 inhibitors; shares compounds with VIM-2 inhibitor; purified IMP-1, nitrocefin hydrolysis, epi-absorbance fluorescence; inhibition, % at 5.6 µM; 1,300 tested, under 10 active; AID 1856; call rule not given here
# VIM-2 FRET inh = inhibits VIM-2 in FRET assay to exclude epi-absorbance artifacts | purified VIM-2, CCF2 FRET substrate hydrolysis | AID 1857 | 1,300 tested, 23% active | shares compounds with VIM-2 inhibitor | inhibition, % at 5.6 µM;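 active = inhibition above the mean of all tested compounds plus 3 SD, cut at about 19% in these data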
# TEM-1 inh = TEM-1 inhibition, counter-screen for VIM-2 inhibitors; Purified TEM-1, nitrocefin hydrolysis, epi-absorbance fluorescence; shares compounds with VIM-2 inhibitor; inhibition, % at 5.6 µM; AID 1866; 1,300 tested, 3% active;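 active = inhibition above that campaign's mean inhibition plus 3 SD, cut at about 0.46% in these data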
# Target sequence (P62593 whole entry, looked up): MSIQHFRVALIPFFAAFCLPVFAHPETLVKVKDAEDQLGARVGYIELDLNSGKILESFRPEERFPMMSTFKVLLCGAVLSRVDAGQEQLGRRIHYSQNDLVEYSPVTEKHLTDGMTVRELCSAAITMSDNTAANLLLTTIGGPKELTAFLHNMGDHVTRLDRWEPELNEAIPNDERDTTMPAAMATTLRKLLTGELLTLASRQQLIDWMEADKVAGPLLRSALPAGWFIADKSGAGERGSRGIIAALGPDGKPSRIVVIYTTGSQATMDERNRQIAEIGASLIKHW
# VIM-2 inh conf = confirmation of P. aeruginosa VIM-2 metallo-beta-lactamase inhibitors; shares compounds with VIM-2 inhibitor; purified VIM-2, nitrocefin hydrolysis, epi-absorbance; inhibition, % at 5.6 µM; 1,300 tested, 96% active; AID 2187;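 active = inhibition of the VIM-2 beta-lactamase enzyme above about 11% from the earlier first-round screen, limit read from the data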
# Numbers stand for hits; n = inactive; x = no result shown. Hits are enriched below; roughly 2.4% of the tested compounds scored in any of these assays.
SMILES,IMP-1 inh-1,HGIII-sPLA2 inh,VIM-2 inhibitor,M18AAP inhibitor,IMP-1 inh-2,VIM-2 FRET inh,TEM-1 inh,VIM-2 inh conf
CCCCN(CC)CCCNC(=O)c1cc2c(=O)n(C)c3ccccc3c2n1C,n,n,25,n,n,n,n,30
CCN(CC)CCCNc1cc(C(F)(F)F)c(C#N)c2nc3ccccc3n12,n,n,29,n,n,n,n,41
Cc1c(C)c2c(OCC(=O)N[C@@H](C)C(=O)O)cc3c(c2oc1=O)CCC(C)(C)O3,n,n,46.2,n,n,69.8,n,53.1
CN1CCN(C(=O)/C(=C/c2cccs2)NC(=O)c2cccs2)CC1,n,n,17,n,n,n,n,n
CCc1nnc2c(NCCc3ccc(OC)c(OC)c3)nc3ccccc3n12,n,n,14.7,n,n,n,n,20.6
COCCN(Cc1cc2cc(C)ccc2[nH]c1=O)S(=O)(=O)c1ccc(Cl)cc1,n,n,n,n,x,x,x,x
Cn1c(C(=O)NCCCN2CCOCC2)cc2c(=O)n(C)c3ccccc3c21,n,n,17.9,n,n,n,n,27.8
CC(Oc1ccc2c3c(c(=O)oc2c1)CCCC3)C(=O)NC1CC(C)(C)NC(C)(C)C1 (stereo not given),n,n,15.3,n,n,n,n,20.1
O=C(CCc1ccccc1)N1CCN(C(=O)CCc2ccccc2)CC1,x,n,x,x,x,x,x,x
Cc1nnc2ccc(-c3cccc(NC(=O)c4ccco4)c3)nn12,n,n,15.3,n,n,n,n,24.9
O=C(OCCN1C(=O)c2ccccc2C1=O)c1ccco1,n,n,n,n,x,x,x,x
Cc1ccc(N=Nc2cc(C)ccc2O)c(C)c1,n,n,n,n,x,x,x,x
O=C(Cn1nnc(-c2ccccc2F)n1)Nc1ccc(Cl)cc1,x,n,x,x,x,x,x,x
CCCCn1c(-c2ccco2)n[nH]c1=S,n,n,42.5,n,n,72.1,n,53.3
Cc1ccc(COc2ccsc2-c2n[nH]c(=S)n2C)cc1,n,n,34,n,n,62,n,41
Cn1c(C(=O)NC2CCCC2)cc2c(=O)n(C)c3ccccc3c21,n,n,18,n,n,n,n,21
N#CCSc1ccccc1NC(=O)CN1C(=O)C2CC=CCC2C1=O (stereo not given),x,n,x,x,x,x,x,x
O=c1[nH]c2c(s1)C(c1cccnc1)C1C3CCC(C3)C1S2 (stereo not given),n,x,84,n,n,89,n,83
CCCN1CCN(C(=O)CCn2c(=O)c3cccn3c3cccnc32)CC1,n,n,12.6,n,n,n,n,23.8
CC(Oc1cc2oc(=O)c3c(c2cc1Cl)CCC3)C(=O)NC1CC(C)(C)NC(C)(C)C1 (stereo not given),n,n,25.0,n,n,n,n,34.9
COc1ccc(C(=O)NC(C)c2ccc(-n3ccnc3)cc2)c(OC)c1OC (stereo not given),n,n,30,n,n,n,n,40
Cc1ccccc1C(=O)NNC(=S)NC(=O)c1ccccc1,n,n,n,n,x,x,x,x
CCc1cc(=O)oc2cc(C)cc(OCC(=O)NCCCn3ccnc3)c12,n,n,51,n,n,n,n,61
CNc1ccccc1/C(O)=C(\C#N)C(=O)NCc1cccs1,x,n,x,x,x,x,x,x
COc1ccc(-c2cc(=O)oc3cc(OCC(C)=O)ccc23)cc1,n,n,n,n,x,x,x,x
Cn1c(C(=O)NCC2CCCO2)cc2c(=O)n(C)c3ccccc3c21 (stereo not given),n,n,15,n,n,n,n,20
COc1ccc(C2c3sc(=O)[nH]c3SC3C4CCC(C4)C23)cc1OC (stereo not given),n,n,n,n,x,x,x,x
COc1ccc(C2Nc3cccc(O)c3C(=O)N2Cc2ccccc2)cc1COc1ccc(NC(C)=O)cc1 (stereo not given),x,n,x,x,x,x,x,x
COc1cccc(-n2c(CNC(=O)OC(C)(C)C)n[nH]c2=S)c1,n,n,18.9,n,n,44.1,n,26.7
Cc1cc(C)c2cc(CN(CC3CCCO3)C(=S)NCc3ccco3)c(=O)[nH]c2c1 (stereo not given),n,n,n,n,x,x,x,x
